In PMC5901702 (Journal of biomolecular screening, 2012):

Key:
yeast Rce1p = target: T1, yeast Rce1p (Saccharomyces cerevisiae, UniProt Q03530); experiment: Target specificity: Rce1p activity; type: biochemical; settings: 100 µM compound; relative to DMSO control = 100%
T1 sequence (Q03530 1-315): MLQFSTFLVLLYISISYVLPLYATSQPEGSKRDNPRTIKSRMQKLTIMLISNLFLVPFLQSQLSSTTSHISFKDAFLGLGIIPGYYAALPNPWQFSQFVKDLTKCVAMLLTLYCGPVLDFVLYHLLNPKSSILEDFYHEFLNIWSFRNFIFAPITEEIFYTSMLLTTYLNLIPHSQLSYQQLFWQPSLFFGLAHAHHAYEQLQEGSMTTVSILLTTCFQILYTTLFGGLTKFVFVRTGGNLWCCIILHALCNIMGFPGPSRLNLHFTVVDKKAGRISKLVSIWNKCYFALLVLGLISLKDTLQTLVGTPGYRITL
In short: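 Yeast-derived microsomes (250 µg/mL) enriched for Rce1p or Ste24p were preincubated 10 min with 100 µM compound. They were assayed with an internally quenched fluorogenic farnesylated K-Ras C-terminus–based peptide, read at 320/420 nm ex/em. Rates were in triplicate, normalized by trypsin/pronase complete digestion, and expressed relative to DMSO control (100%).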

Ste23p = target: T2, Ste23p (Saccharomyces cerevisiae, UniProt Q06010); experiment: Target specificity: Ste23p activity with a-factor–based peptide; type: biochemical, yeast; settings: 100 µM compound; 30 °C; relative to DMSO control = 100%
T2 sequence (Q06010 1-1027): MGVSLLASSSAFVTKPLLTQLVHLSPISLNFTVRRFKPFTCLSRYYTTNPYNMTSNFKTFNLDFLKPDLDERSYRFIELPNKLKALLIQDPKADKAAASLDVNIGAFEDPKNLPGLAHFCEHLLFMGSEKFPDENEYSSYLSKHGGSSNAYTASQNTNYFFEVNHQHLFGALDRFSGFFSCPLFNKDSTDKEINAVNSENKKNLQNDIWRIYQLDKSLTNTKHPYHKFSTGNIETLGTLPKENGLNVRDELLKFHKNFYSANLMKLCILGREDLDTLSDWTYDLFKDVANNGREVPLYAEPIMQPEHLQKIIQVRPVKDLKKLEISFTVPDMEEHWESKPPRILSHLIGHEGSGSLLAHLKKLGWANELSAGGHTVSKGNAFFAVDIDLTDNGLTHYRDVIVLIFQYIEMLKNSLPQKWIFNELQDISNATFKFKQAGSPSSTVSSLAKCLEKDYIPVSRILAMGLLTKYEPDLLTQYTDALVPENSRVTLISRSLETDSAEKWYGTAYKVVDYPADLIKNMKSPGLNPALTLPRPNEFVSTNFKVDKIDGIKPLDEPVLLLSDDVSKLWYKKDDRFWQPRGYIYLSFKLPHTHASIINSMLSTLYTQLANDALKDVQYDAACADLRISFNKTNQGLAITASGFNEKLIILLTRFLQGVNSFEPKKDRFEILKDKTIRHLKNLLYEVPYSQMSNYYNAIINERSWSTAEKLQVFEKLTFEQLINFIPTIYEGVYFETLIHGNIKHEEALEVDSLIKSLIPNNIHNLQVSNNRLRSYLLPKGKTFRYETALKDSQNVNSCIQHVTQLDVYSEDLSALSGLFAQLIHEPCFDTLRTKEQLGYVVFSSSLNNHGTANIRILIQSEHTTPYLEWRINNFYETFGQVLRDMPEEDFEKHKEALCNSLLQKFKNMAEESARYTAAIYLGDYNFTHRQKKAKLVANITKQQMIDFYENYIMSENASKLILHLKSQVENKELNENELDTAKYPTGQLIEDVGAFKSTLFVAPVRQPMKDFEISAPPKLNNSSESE
In short: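 Single-dose specificity assay with a-factor–based fluorogenic peptide (50 µM) in 0.1 M KPi pH 7.6. Ste23p was used at 10 µg/mL and 30 °C; trypsin and pronase E at 0.5 µg/mL each under the 37 °C HTS conditions. Enzymes were preincubated 10 min with 100 µM compound. Triplicate rates were normalized by trypsin/pronase full digestion and given relative to DMSO control (100%).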

rat IDE [1] = target: T3, rat IDE (Rattus norvegicus, UniProt P35559); type: biochemical; settings: 100 µM compound; a-factor–based substrate 50 µM; 0.1 M KPi pH 7.6; relative to DMSO-treated control = 100%
T3 sequence (P35559 1-1019): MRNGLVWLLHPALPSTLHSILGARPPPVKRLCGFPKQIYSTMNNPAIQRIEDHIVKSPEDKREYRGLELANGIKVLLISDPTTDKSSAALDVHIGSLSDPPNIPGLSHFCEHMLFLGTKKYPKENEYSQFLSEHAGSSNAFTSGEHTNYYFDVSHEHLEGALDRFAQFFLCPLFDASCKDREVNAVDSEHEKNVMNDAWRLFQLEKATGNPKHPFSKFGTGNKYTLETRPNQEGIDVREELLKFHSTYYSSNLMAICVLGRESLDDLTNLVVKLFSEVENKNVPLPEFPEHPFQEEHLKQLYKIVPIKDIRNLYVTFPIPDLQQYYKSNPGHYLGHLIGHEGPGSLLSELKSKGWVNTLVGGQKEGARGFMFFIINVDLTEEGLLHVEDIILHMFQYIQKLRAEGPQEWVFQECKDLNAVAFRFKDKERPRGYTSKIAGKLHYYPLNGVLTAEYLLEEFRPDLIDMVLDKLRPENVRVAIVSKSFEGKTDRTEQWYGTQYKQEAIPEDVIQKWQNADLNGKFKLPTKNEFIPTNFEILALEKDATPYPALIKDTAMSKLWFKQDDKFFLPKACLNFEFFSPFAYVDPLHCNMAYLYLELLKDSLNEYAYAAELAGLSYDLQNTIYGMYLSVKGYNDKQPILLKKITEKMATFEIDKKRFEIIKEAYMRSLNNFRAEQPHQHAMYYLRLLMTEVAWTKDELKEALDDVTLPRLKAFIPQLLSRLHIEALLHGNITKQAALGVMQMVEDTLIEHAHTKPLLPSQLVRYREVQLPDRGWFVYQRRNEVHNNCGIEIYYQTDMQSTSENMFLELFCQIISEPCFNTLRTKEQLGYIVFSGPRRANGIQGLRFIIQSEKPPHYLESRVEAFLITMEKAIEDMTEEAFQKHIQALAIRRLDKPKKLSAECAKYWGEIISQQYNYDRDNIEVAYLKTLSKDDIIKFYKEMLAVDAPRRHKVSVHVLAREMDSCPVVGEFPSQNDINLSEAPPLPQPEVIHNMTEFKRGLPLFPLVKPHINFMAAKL
In short: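 Then mixed 1:1 with substrate. Fluorescence was followed for 60 min, and rates were taken from the 15–30 min window. Activity was normalized by the trypsin/pronase approach.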

rat IDE [2] = target: T3, rat IDE; experiment: Native PAGE mobility shift of rat IDE; type: binding; settings: 100 µM compound; 60 min at 37 °C
In short: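 Rat IDE was preincubated 60 min at 37 °C with compound (100 µM) or ATP (3 mM). It was mixed 1:1 with 2× native sample buffer (0.6 M Tris-HCl pH 6.8, 20% glycerol, bromophenol blue), run on 10% native PAGE at 4 °C and silver-stained.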

| SMILES | % Activity Rce1p (yeast Rce1p) | % Activity Ste23p (Ste23p) | % Activity IDE (rat IDE [1]) | native PAGE mobility shift of IDE (rat IDE [2]) |
| --- | --- | --- | --- | --- |
| O=S(=O)(O)CCCc1cccc2ccccc12 [Compound 1] | 89.7 ± 3.8% | 112.0 ± 5.4% | 195.4 ± 12.2% |  |
| Cn1ncc2c(NCCc3ccccc3)nc(Cl)nc21 [Compound 2] | 83.2 ± 3.4% | 117.2 ± 2.8% | 170.3 ± 16.0% |  |
| O=S(=O)(O)c1cc(O)c2c(O)c(N=Nc3cccc4ccccc34)c(S(=O)(=O)O)cc2c1 [Compound 3] |  | 90.4 ± 0.6% | 356.0 ± 16.0% | did not reveal a mobility shift |
| Nc1nc(SCc2ccccc2Cl)cc(C(=O)O)n1 [Compound 5] | 101.2 ± 11.0% | 103.4 ± 1.6% | 263.5 ± 1.0% |  |
| O=C(CCN1CC2CCC(CC2)C1)c1cccs1 [Compound 6] | 90.1 ± 1.0% | 82 ± 0.3% | 230.7 ± 13.5% | noticeable shift |
| O=C(O)c1ccc(Oc2nc3ccccc3s2)cc1 [Compound 7] | 89.6 ± 2.4% | 102.1 ± 1.7% | 186.6 ± 7.4% |  |
| O=[N+]([O-])/C=C/c1cc2ccccc2[nH]1 [Compound 8] |  | 80.1 ± 6.0% | 195.0 ± 14.0% | noticeable shift |
